Compound activity from PubChem.
APJ antagonist: APJ receptor antagonism; P35414; CHO-K1 APJ beta-arrestin complementation, luminescence; inhibition, % at 20 µM; 330,000 tested, 0.32% active;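 active = inhibition above about 40% at 20 µM, limit read from the data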;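 also: cells challenged with 10 nM apelin-13 agonist together with compound; plate controls were apelin-13 plus DMSO wells for no effect and DMSO wells lacking apelin-13 for full effect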
Target sequence (P35414 whole entry, looked up): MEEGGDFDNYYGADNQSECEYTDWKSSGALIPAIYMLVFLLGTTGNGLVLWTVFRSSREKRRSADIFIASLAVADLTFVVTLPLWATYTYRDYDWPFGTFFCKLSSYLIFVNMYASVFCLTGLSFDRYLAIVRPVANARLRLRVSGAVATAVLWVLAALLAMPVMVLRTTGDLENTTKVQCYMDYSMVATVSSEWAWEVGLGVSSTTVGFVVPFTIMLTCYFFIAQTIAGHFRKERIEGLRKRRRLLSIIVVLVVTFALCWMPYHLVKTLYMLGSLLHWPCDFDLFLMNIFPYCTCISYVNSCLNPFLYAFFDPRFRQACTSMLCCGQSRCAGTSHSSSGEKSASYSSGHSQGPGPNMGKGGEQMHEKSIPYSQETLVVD
CXCR6 inh: inhibitors of human CXCR6 receptor; O00574; CHO-K1 PathHunter CXCR6 beta-arrestin, luminescence; inhibition, % at 20 µM; 360,000 tested, 0.36% active; AID 602244; in the data active = inhibition above about 34%, passing the limit was not always enough;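 also: antagonist mode with CXCL16 agonist at 10 nM final; 0% = 10 nM CXCL16 with DMSO and 100% = unstimulated wells without agonist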
Target sequence (O00574 whole entry, looked up): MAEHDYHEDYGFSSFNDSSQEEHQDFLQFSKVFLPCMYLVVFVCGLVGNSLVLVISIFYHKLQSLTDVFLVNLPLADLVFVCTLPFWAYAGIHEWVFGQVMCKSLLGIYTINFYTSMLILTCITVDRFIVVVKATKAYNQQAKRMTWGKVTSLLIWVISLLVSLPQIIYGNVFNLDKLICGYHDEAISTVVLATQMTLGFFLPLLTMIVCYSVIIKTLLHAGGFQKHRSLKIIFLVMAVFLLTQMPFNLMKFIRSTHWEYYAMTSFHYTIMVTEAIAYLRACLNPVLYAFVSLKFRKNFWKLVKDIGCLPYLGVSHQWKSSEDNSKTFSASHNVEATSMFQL
EBI2 antag: antagonists of human EBI2 receptor; P32249; EBI2 beta-arrestin recruitment, luminescence, 7a,25-OHC stimulated; inhibition, % at 5 µM; 360,000 tested, 0.81% active; AID 651636; in the data active = inhibition above about 38%;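 also: enzyme fragment complementation signal reports receptor beta-arrestin coupling in cells; 0% = agonist plus DMSO wells and 100% = wells without agonist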
APJ ag: activates the human apelin receptor APJ. 330,000 tested, 0.11% active. activation, % at 20 µM. CHO-K1 APJ PathHunter beta-arrestin, luminescence; 0% DMSO wells, 100% apelin. AID 2520;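 active = activation more than six SD over the plate average, tested at 20 µM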;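 also: 0% = DMSO alone and 100% = apelin-13 at 10 nM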
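Material: engineered CHO-K1 APJ arrestin reporter cells; amount: 1000 CHO-K1 reporter cells seeded per well; incubation: compound stimulation 90 min at 25 °C, detection 60 min; signal: luminescent beta-gal fragment complementation, chemiluminescent substrate; read-out basis: APJ agonist activity; controls: DMSO-only wells as negative, 10 nM Apelin-13 as positive control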
FXN GAA850 act: activators of GAA850 frataxin (FXN) promoter | AID 540364 | HEK293 lucGAA850 FXN promoter luciferase reporter, 24 h; percent of 10 µM SAHA response | activation, % at 6 µM | 360,000 tested, 0.56% active;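 active = activation above the average of all compounds screened plus 3 SD, cutoff fixed separately per campaign, cut at about 7.5% in these data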;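 also: 0% = DMSO wells and 100% = 10 µM SAHA wells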
CCR6 antag: CCR6 (human) receptor antagonism. P51684. CHO-K1 CCR6 PathHunter beta-arrestin, luminescence, CCL20-stimulated. inhibition, % at 20 µM. 340,000 tested, 0.49% active. AID 493098;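 active = compounds whose inhibition of the agonist-driven luminescence signal at 20 µM reaches about 50%, limit read from the data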;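 also: cells stimulated with CCL20 at 14 nM final; plate controls were DMSO with CCL20 for no effect and DMSO without agonist for full effect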
EBI2 conf: confirmation of human EBI2 receptor antagonists; shares compounds with EBI2 antag; EBI2 beta-arrestin luminescence, 7a,25-OHC antagonism; inhibition, % at 5 µM; 2,400 tested, 29% active;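 active = inhibition of at least 50%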
EBI2 ag: activates EBI2, counter-screen for EBI2 antagonists; EBI2-expressing cells, agonist mode, luminescence, 60 min; 0% vehicle, 100% 7α,25-dihydroxycholesterol control; activation, % at 5 µM; 2,400 tested, under 10 active; shares compounds with EBI2 antag; AID 652000;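 active = activation of at least 50%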
bGal counter: counter-screen for EBI2 antagonists: E. coli beta-galactosidase inhibition; shares compounds with EBI2 antag; purified beta-galactosidase, luminescent Galacton Star, 15 min; inhibition, % at 5 µM; 2,400 tested, 1% active; AID 652176;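 active = replicate-average signal at least 3 plate SD below neutral wells, shown as high inhibition, flagging enzyme-inhibiting false positives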;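 also: 0% = DMSO wells with enzyme and 100% = wells lacking enzyme; higher means stronger loss of beta-gal luminescence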
* hit, by the source's call; · = no result given. Rows were chosen to be rich in hits. Some 2% of all compounds tested hit in one or more screens of this group.

SMILES | APJ antagonist | CXCR6 inh | EBI2 antag | APJ ag | FXN GAA850 act | CCR6 antag | EBI2 conf | EBI2 ag | bGal counter
CC1(Cc2ccc(OC(F)(F)F)cc2)C(=O)Nc2ccc(S(=O)(=O)NC3CCCCC3)cc21 (centres undefined) | · | -11 | -5 | · | 1 | · | · | · | ·
COc1cccc(CNC(=O)COC(=O)c2c(NC(C)=O)sc(C)c2C)c1 | 13 | 1 | 5 | -2 | 3 | -1 | · | · | ·
Cc1cc(Cl)c2ccc3ccccc3c2n1 | 0 | -2 | 4 | -2 | 0 | -3 | · | · | ·
CCOc1ccc(NC(=O)c2cc3ccccc3cc2OC)cc1 | -23 | -4 | 54* | -1 | 0 | -2 | 37 | -2 | -11
Cc1ccc(S(=O)(=O)NCCC(=O)NNC(=O)COc2ccc(Br)cc2)cc1C | 0 | 2 | 63* | 1 | 0 | 13 | 25 | -1 | -15
CCOc1ccc(NC(=O)CSc2nnc(CNC(=O)c3cccs3)o2)cc1 | 11 | -1 | 4 | 2 | -1 | 11 | · | · | ·
COc1ccc(C(=O)NNC(=O)CSc2nnc(-c3cccnc3)n2C)cc1 | -13 | -1 | 17 | -2 | 5 | 2 | · | · | ·
O=C1C(=O)N(CCN2CCOCC2)C(c2ccccc2F)/C1=C(\O)c1ccc(S(=O)(=O)N2CCOCC2)cc1 (centres undefined) | 4 | 6 | 5 | 0 | 2 | 11 | · | · | ·
CCOC(=O)c1cnc2ccc(OC)cc2c1Nc1ccc(N2CCN(C)CC2)cc1 | 11 | -8 | 41* | -2 | 3 | 17 | 53* | 2 | 0
CC(=O)Nc1ccc(C(=O)N2CCOCC2c2cc(C(=O)NCc3ccccc3)no2)cc1 (centres undefined) | · | 5 | -3 | · | 0 | · | · | · | ·
CCc1nc2c(OCC(=O)C(C)(C)C)cccn2c1N(C)C(=O)CC(C)C | · | 4 | 4 | · | -1 | · | · | · | ·
O=C(Nc1ccc2ccccc2c1)OC1CCS(=O)(=O)C1 (centres undefined) | · | 5 | 10 | · | · | · | · | · | ·
COc1ccc(-c2nnc(C3CCN(S(=O)(=O)c4ccccc4)CC3)o2)cc1 | 7 | -5 | 47* | -2 | 0 | 0 | 20 | 0 | -7
FC(F)(F)Oc1ccccc1C(c1nnnn1-c1ccc2c(c1)OCCO2)N1CCN(C/C=C/c2ccccc2)CC1 (centres undefined) | · | 21 | 81* | · | · | · | 56* | 1 | 4
Cc1ccc(/C=C/C(=O)N2CCN(Cc3ccccc3)CC2)o1 | 8 | -3 | 2 | 3 | 2 | 9 | · | · | ·
O=S(=O)(Nc1cccc(-n2cnnn2)c1)c1ccccc1C(F)(F)F | -11 | -4 | 2 | -1 | 1 | -3 | · | · | ·
Cc1ccccc1Oc1nc2ccccn2c(=O)c1/C=C(\C#N)C(=O)Nc1c(C)n(C)n(-c2ccccc2)c1=O | -22 | 1 | 31 | -3 | 4 | 2 | · | · | ·
COc1cc(-c2nnc(SCc3c(F)cccc3Cl)o2)cc(OC)c1OC | 2 | -2 | 42* | -2 | -1 | 8 | 47 | 1 | 0
O=C(/C=C/c1cccc([N+](=O)[O-])c1)N1CCN(Cc2ccc3c(c2)OCO3)CC1 | 6 | -11 | 50* | 3 | -1 | 0 | 31 | 1 | 0
CCc1ccc(/C=C2\SC(N3CCCC3)=NC2=O)cc1 | -13 | 5 | 73* | -3 | 0 | 1 | 40 | 1 | 9
CCOC(=O)Nc1ccc(C(=O)/C=C/c2ccccc2)cc1 | 5 | -3 | 63* | -4 | 4 | 21 | 32 | 1 | 9
COCCOC(=O)c1c(NC(=O)CN2CCc3ccccc32)sc(C(N)=O)c1C | 4 | -8 | 70* | 0 | 4 | 5 | 22 | -1 | -11
C=CCc1cccc(CNc2nc3ccccc3n2CCN2CCOCC2)c1O | -24 | 25 | 83* | -4 | -3 | 14 | 84* | -1 | 7
Cc1ccc(C)c(OCCC(=O)OCC(=O)N2CCN(S(=O)(=O)c3ccc(Cl)cc3)CC2)c1 | 2 | -10 | 3 | 15 | 3 | 19 | · | · | ·
N#C/C(=C/c1ccco1)C(N)=S | 2 | -2 | -8 | 0 | 2 | 4 | · | · | ·
SMILES | APJ antagonist | CXCR6 inh | EBI2 antag | APJ ag | FXN GAA850 act | CCR6 antag | EBI2 conf | EBI2 ag | bGal counter
O=C(O)c1cccc(N/N=C(\N=Nc2ccccc2)c2ccccc2)c1 | 38 | 28 | -2 | -13 | 3 | 45 | · | · | ·
COc1ccc(OCC(O)CNC(C)c2ccccc2)cc1 (centres undefined) | -6 | -3 | 22 | 0 | 0 | -3 | · | · | ·
O=C(/C=C/c1ccc(F)cc1)N1CCCN(C(=O)/C=C/c2ccc(F)cc2)CC1 | -19 | 2 | 85* | -2 | 1 | 11 | 73* | -2 | -19
COCc1c(C(=O)OCc2nc3ccsc3c(=O)[nH]2)oc2ccccc12 | -11 | -9 | 8 | 0 | -1 | 24 | · | · | ·
O=C(NCc1ccco1)c1cc(-c2ccc(F)cc2)on1 | 8 | 2 | 5 | -4 | 7 | 0 | · | · | ·
CCC(C)c1ccc(NC(=S)Nc2ccc(OC)cc2)cc1 (centres undefined) | -6 | 7 | 53* | -1 | 0 | 9 | 49 | 2 | 4
C[C@@H](C(=O)Nc1ccc2ccccc2c1)[C@@H]1C[C@@]1(C)[C@@H](NC(=O)c1cnccn1)c1ccccc1 | 9 | 7 | 75* | -6 | -1 | 17 | 42 | -2 | -13
O=C(c1cc2cc(F)ccc2[nH]1)N1CCN(C(=O)c2ccco2)CC1 | -65 | -8 | 67* | 2 | 0 | -15 | 37 | -1 | 4
COc1ccc2nc3n(c(=O)c2c1)-c1cc2ccccc2cc1C(=O)NC3Cc1ccccc1 (centres undefined) | · | 5 | 41* | · | -14 | · | 33 | -2 | -7
CN(CC(=O)Nc1ccc(Cl)cc1)C(=O)c1cccc(S(=O)(=O)N2CCN(Cc3ccccc3)CC2)c1 | -8 | -10 | 62* | 13 | -1 | 11 | 32 | -2 | -12
CCCCOc1ccc(C(=O)N/C(=C/C=C/c2ccccc2)C(=O)NCCCO)cc1 | 16 | 2 | 2 | -4 | 2 | 10 | · | · | ·
COc1cc2nc(SCc3c(C)noc3C)n(CCC3=CCCCC3)c(=O)c2cc1OC | 7 | 27 | 46* | 9 | -1 | 22 | 15 | -1 | -6
